Experimental data from paper PMC6620028 (Cancer cell, 2019).

Experiments:
[1] = system: OCI-AML2, OCI-AML3, TEX, Z138, HCT-116, HeLa, OC316, SUM159 cells; assay: Growth and viability of leukemia, lymphoma and solid tumor cell lines; type: cell-based, human; conditions: 72 hr
AML and other cancers = conditions: early phase clinical trials against AML and other cancers, ref Arrillaga-Romany et al., 2017, Kline et al., 2016, Stein et al.; cited from earlier work
[2] = system: normal hematopoietic cells; assay: Effect on normal hematopoietic cells; conditions: 72 hr
[3] = system: ONC201-resistant Z138 cells (ONC-R Z138); assay: Growth and viability, ONC201-resistant Z138; type: cell-based, human; conditions: ONC-R Z138 compared with parental Z138
[4] = target: T1, human ClpP (recombinant WT) (Homo sapiens, UniProt Q16740); assay: ClpP FITC-casein degradation, cell-free fluorescence assay; type: biochemical; conditions: positive cooperativity
[5] = target: T1, human ClpP (recombinant WT); assay: ClpP AC-WLA-AMC fluorogenic peptide cleavage assay; type: biochemical; conditions: read-out: EC50, ClpP cleavage of AC-WLA-AMC; without ClpX
[6] = target: T1, human ClpP (recombinant WT); assay: ClpP Ac-Phe-hArg-Leu-ACC fluorogenic peptide cleavage assay; type: biochemical; conditions: read-out: EC50, ClpP cleavage of Ac-Phe-hArg-Leu-ACC; without ClpX
[7] = target: T1, human ClpP (recombinant WT); assay: ClpP Clptide fluorogenic peptide cleavage assay; type: biochemical; conditions: read-out: EC50, ClpP cleavage of FAPHMALVPC (Clptide); without ClpX
[8] = system: primary AML patient samples; assay: Apoptosis in primary AML patient samples; type: cell-based, human; conditions: 72 hr; including high risk cytogenetics and molecular mutations
[9] = system: CLPP+/+ T-REx HEK293 cells; assay: Alamar blue viability, CLPP+/+ T-REx HEK293; type: cell-based, human; conditions: T-REx HEK293, 72 hr
[10] = system: CLPP-/- T-REx HEK293 cells; assay: Alamar blue viability, CLPP-/- T-REx HEK293; type: cell-based, human; conditions: T-REx HEK293, 72 hr
recombinant D190A ClpP = recombinant D190A ClpP (Homo sapiens, UniProt Q16740, D190A); assay: D190A ClpP enzymatic assays; type: biochemical; conditions: peptide or protein substrates
[11] = target: endogenous ClpP in OCI-AML2 (Homo sapiens, UniProt Q16740); assay: Cellular thermal shift assay; type: cell-based; conditions: at concentrations associated with activation in the enzymatic assays
ClpP = ClpP (Homo sapiens, UniProt Q16740); assay: Gel-based α-casein degradation assay; type: biochemical; conditions: 3 hr, without ClpX
[12] = system: Z138 cells with WT ClpP overexpression; assay: Z138 xenograft with WT ClpP overexpression; type: in vivo, NSG mice; conditions: ONC212 50 mg/kg every other day, oral gavage, WT ClpP group
Procedure, shortened: (§1)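 Female NSG mice (n = 7 per group) received two million luciferase-labelled Z138 cells transfected with a WT or D190A mutant CLPP-overexpressing vector. Engraftment was confirmed by bioluminescence imaging on day 9 post-transplantation. Test compound (50 mg/kg) or water vehicle was then given by oral gavage every other day until moribund. Tumour burden was followed weekly by IVIS luminescence until day 31, and survival was recorded.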

[13] = system: Z138 cells with D190A ClpP overexpression; assay: Z138 xenograft with D190A ClpP overexpression; type: in vivo, NSG mice; conditions: ONC212 50 mg/kg every other day, oral gavage; D190A ClpP group
Procedure, shortened: as §1

OCI-AML2 cells = assay: Alamar blue viability assay, OCI-AML2; type: cell-based, human; conditions: read-out: IC50, growth and viability, OCI-AML2, 72-hr exposure

T1 sequence (Q16740 57-277): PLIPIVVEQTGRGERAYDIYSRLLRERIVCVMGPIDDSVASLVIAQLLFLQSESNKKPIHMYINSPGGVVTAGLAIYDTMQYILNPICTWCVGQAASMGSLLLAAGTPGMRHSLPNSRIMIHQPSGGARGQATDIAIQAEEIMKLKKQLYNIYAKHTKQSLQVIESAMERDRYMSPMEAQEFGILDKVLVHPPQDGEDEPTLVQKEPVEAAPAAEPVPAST
Sequence of ClpP (Q16740 57-277): as above
Sequence of endogenous ClpP in OCI-AML2 (Q16740 57-277): as above
Sequence of recombinant D190A ClpP (Q16740 57-277 D190A): as the sequence (Q16740 57-277) above, with D134A counted along it

Molecule: Cc1ccccc1CN1C(=O)C2=C(CCN(Cc3ccccc3)C2)N2CCN=C12 [ONC201]
- IC50 values, growth and viability [1]: low micromolar
- Serious adverse events in clinical trials (AML and other cancers): without serious adverse events reported yet
- Effect on normal hematopoietic cells [2]: had little effect

Molecule: CC[C@]1(O)C[C@H]2CN(CCc3c([nH]c4ccccc34)[C@@](C(=O)OC)(c3cc4c(cc3OC)N(C=O)[C@H]3[C@@](O)(C(=O)OC)[C@H](OC(C)=O)[C@]5(CC)C=CCN6CC[C@]43[C@@H]65)C2)C1 [vincristine]
- Growth and viability / sensitivity of ONC201-resistant Z138 cells [3]: retained similar sensitivity

Molecule: O=C1C2=C(CCN(Cc3ccccc3)C2)N2CCN=C2N1Cc1ccc(C(F)(F)F)cc1 [ONC212]
- Hill coefficient (FITC-casein data) [4]: 4.98 ± 0.47
- EC50 [5]: 0.18 µM
- EC50 [6]: 0.37 µM
- EC50 [7]: 3.37 µM
- IC50 values, growth and viability [1]: nanomolar range
- Apoptosis in primary AML patient samples [8]: induced apoptosis
- Growth and viability of CLPP+/+ cells [9]: reduced the growth and viability
- Growth and viability of CLPP-/- cells [10]: but not CLPP^−/− cells
- Growth and viability / sensitivity of ONC201-resistant Z138 cells [3]: cross-resistant
- Activation of proteolytic activity of D190A ClpP (recombinant D190A ClpP): could not activate proteolytic activity
- Binding of endogenous ClpP in cells (CETSA) [11]: bound endogenous ClpP
- Degradation of α-casein by ClpP (SDS-PAGE) (ClpP): induced cleavage of α-casein without the need for ClpX
- Tumor burden (luciferase, IVIS imaging) [12]: significantly reduced
- Median survival ([12]; vehicle 49 days): 55 days
- Tumor burden / anti-tumor activity (luciferase, IVIS imaging) [13]: no discernable anti-tumor activity
- Effect on normal hematopoietic cells [2]: had little effect

Molecule: COc1cccc2c1C(=O)c1c(O)c3c(c(O)c1C2=O)C[C@@](O)(C(=O)CO)C[C@@H]3O[C@H]1C[C@H](N)[C@H](O)[C@H](C)O1 [adriamycin]
- Growth and viability / sensitivity of ONC201-resistant Z138 cells [3]: retained similar sensitivity

Molecule: Acyldepsipeptide 1 [ADEP1]
- IC50 (OCI-AML2 cells): 50 µM
